This note sets out measurements from ChEMBL document CHEMBL3351939, “Diterpenoids with Immunosuppressive Activities from Cinnamomum cassia” (J Nat Prod, 2014).

Calls of active or inactive are those of the source. The calls are words filed in the database; no cut-off is given here.

One data set deals with B. Briefly: Immunosuppressive activity in mouse B cells assessed as inhibition of LPS-induced cell proliferation at 0.05 to 0.8 mM. The class given is functional, cell-based. Put shortly: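 Murine splenocytes with LPS-induced B-cell proliferation; the read-out is percent inhibition of proliferation.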
For a further data set, the system named is T-cell. Put plainly: Immunosuppressive activity in mouse T cells assessed as inhibition of ConA-induced cell proliferation at 0.05 to 0.8 mM. It is filed as functional, cell-based. In a few lines: (§1)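 Murine splenocytes with ConA-induced T-cell proliferation; the read-out is percent inhibition of proliferation. Cyclosporine A serves as the reference. Results are given as mean ± SD, n = 3.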

Data set [1] can be described thus: Toxicity against mouse lymphocytes assessed as cell viability at 50 uM. It is filed as cell-based, Lymphocyte. The note with it: read-out: Activity.
Data set [2] can be described thus: Immunosuppressive activity in mouse T cells assessed as inhibition of ConA-induced cell proliferation at 100 uM. It is filed as functional. Put shortly:
as §1

Data set [3] in a line: Immunosuppressive activity in mouse T cells assessed as inhibition of ConA-induced cell proliferation at 50 uM. It is filed as functional. In a few lines:
as §1

As for `CC1=C(C(C)C)C[C@@]2(O)[C@@]3(CO[C@@H]4O[C@H](CO)[C@@H](O)[C@H](O)[C@H]4O)CC(=O)O[C@H]([C@]4(O)[C@H](C)CC[C@@]43O)[C@@]12O`, the inhibition result with B and in the data set on T-cell was “inactive” each time.

On to `CC1=C([C@H](C)CO)C[C@@]2(O)[C@@]3(C)CC(=O)O[C@H]([C@]4(O)[C@H](C)CC[C@@]43O)[C@@]12O`, for which the inhibition result in the data set with B and in the data set on T-cell was “Dose-dependent effect” throughout. Also, in data set [1], the viability at 50 µM amounted to 105%. Besides, the inhibition at 100 µM in data set [2] worked out at 94.5%. Further, the inhibition at 50 µM in data set [3] is 86.1%.

For `CC1=C([C@H](C)CO)C[C@@]2(O)[C@@]3(C)CC(=O)O[C@@H]4[C@@H](C)CC[C@@]3(O)[C@@]4(O)[C@@]12O`, the inhibition entry with B and in the data set with T-cell was “Dose-dependent effect” each time. The viability at 50 µM in data set [1] came out at 97.8%. In addition, the inhibition at 50 µM in data set [3] is 58.8%.

`C/C=C/C[C@@H](C)[C@@H](O)[C@H]1C(=O)N[C@@H](CC)C(=O)N(C)CC(=O)N(C)[C@@H](CC(C)C)C(=O)N[C@@H](C(C)C)C(=O)N(C)[C@@H](CC(C)C)C(=O)N[C@@H](C)C(=O)N[C@H](C)C(=O)N(C)[C@@H](CC(C)C)C(=O)N(C)[C@@H](CC(C)C)C(=O)N(C)[C@@H](C(C)C)C(=O)N1C` [CYCLOSPORINE]: in data set [2], the inhibition at 100 µM is 101%.
